# ChEMBL document CHEMBL3407460, “Synthesis of novel thiazole-based 8,9-dihydro-7H-pyrimido[4,5-b][1,4]diazepines as potential antitumor and antifungal agents” (2015)
# Legend:
# Format in all cases: functional
# Candida albicans [1] = test: Antifungal activity against Candida albicans ATCC 10231 assessed as growth inhibition at 250 ug/ml after 48 hrs by broth microdilution method; settings: ATCC 10231, 48 h
# In short: (§1)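 CLSI M27-A3 broth microdilution in RPMI-1640. Compound stocks were made in DMSO (final at most 1%) and tested at final levels of 250 to 0.98. Inoculum was 1–5 × 10^3 CFU/mL, incubated 48 h at 30 °C in a moist, dark chamber. Growth and sterility control wells were included.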
# Cryptococcus neoformans [2] = test: Antifungal activity against Cryptococcus neoformans IM 052470 clinical isolate after 48 hrs by broth microdilution method; settings: IM 052470, 48 h
# In short: (§2)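 Clinical isolates from the Malbrán Institute were grown on Sabouraud-chloramphenicol agar for 48 h at 30 °C, kept on Sabouraud-dextrose agar and subcultured every 15 days. Endpoints MIC100, MIC80 and MIC50 were taken from % inhibition dose-response curves.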
# Cryptococcus neoformans [3] = test: Antifungal activity against Cryptococcus neoformans IM 972724 clinical isolate after 48 hrs by broth microdilution method; settings: IM 972724, 48 h
# In short: as §2, with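 “days. M27-A3 RPMI-1640 microdilution used 1–5 × 10^3 CFU/mL, 48 h at 30 °C, OD405 read, triplicate.” for “days.”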
# Cryptococcus neoformans [4] = test: Antifungal activity against Cryptococcus neoformans IM 961951 clinical isolate after 48 hrs by broth microdilution method; settings: IM 961951, 48 h
# In short: as §2, with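 “days. M27-A3 RPMI-1640 microdilution used 1–5 × 10^3 CFU/mL, 48 h at 30 °C, OD405 read, triplicate.” for “days.”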
# Cryptococcus neoformans [5] = test: Antifungal activity against Cryptococcus neoformans ATCC 32264 assessed as growth inhibition at 125 ug/ml after 48 hrs by broth microdilution method; settings: ATCC 32264, 48 h; in short: as §1
# Cryptococcus neoformans [6] = test: Antifungal activity against Cryptococcus neoformans ATCC 32264 assessed as growth inhibition at 3.9 ug/ml after 48 hrs by broth microdilution method; settings: ATCC 32264, 48 h; in short: as §1
# Cryptococcus neoformans [7] = test: Antifungal activity against Cryptococcus neoformans ATCC 32264 assessed as growth inhibition at 250 ug/ml after 48 hrs by broth microdilution method; settings: ATCC 32264, 48 h; in short: as §1
# Cryptococcus neoformans [8] = test: Antifungal activity against Cryptococcus neoformans IM 983040 clinical isolate after 48 hrs by broth microdilution method; settings: IM 983040, 48 h
# In short: as §2, with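 “days. M27-A3 RPMI-1640 microdilution used 1–5 × 10^3 CFU/mL, 48 h at 30 °C, OD405 read, triplicate.” for “days.”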
# Cryptococcus neoformans [9] = test: Antifungal activity against Cryptococcus neoformans IM 983036 clinical isolate after 48 hrs by broth microdilution method; settings: IM 983036, 48 h
# In short: as §2, with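 “days. M27-A3 RPMI-1640 microdilution used 1–5 × 10^3 CFU/mL, 48 h at 30 °C, OD405 read, triplicate.” for “days.”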
# Cryptococcus neoformans [10] = test: Antifungal activity against Cryptococcus neoformans ATCC 32264 assessed as growth inhibition at 7.81 ug/ml after 48 hrs by broth microdilution method; settings: ATCC 32264, 48 h; in short: as §1
# Cryptococcus neoformans [11] = test: Antifungal activity against Cryptococcus neoformans IM 031631 clinical isolate after 48 hrs by broth microdilution method; settings: IM 031631, 48 h
# In short: as §2, with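 “days. M27-A3 RPMI-1640 microdilution used 1–5 × 10^3 CFU/mL, 48 h at 30 °C, OD405 read, triplicate.” for “days.”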
# Candida albicans [12] = test: Antifungal activity against Candida albicans ATCC 10231 assessed as growth inhibition at 62.5 ug/ml after 48 hrs by broth microdilution method; settings: ATCC 10231, 48 h; in short: as §1
# Cryptococcus neoformans [13] = test: Antifungal activity against Cryptococcus neoformans IM 042074 clinical isolate after 48 hrs by broth microdilution method; settings: IM 042074, 48 h
# In short: as §2, with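 “days. M27-A3 RPMI-1640 microdilution used 1–5 × 10^3 CFU/mL, 48 h at 30 °C, OD405 read, triplicate.” for “days.”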
# Cryptococcus neoformans [14] = test: Antifungal activity against Cryptococcus neoformans ATCC 32264 assessed as growth inhibition at 15.62 ug/ml after 48 hrs by broth microdilution method; settings: ATCC 32264, 48 h; in short: as §1
# Candida albicans [15] = test: Antifungal activity against Candida albicans ATCC 10231 assessed as growth inhibition at 31.25 ug/ml after 48 hrs by broth microdilution method; settings: ATCC 10231, 48 h; in short: as §1
# Cryptococcus neoformans [16] = test: Antifungal activity against Cryptococcus neoformans IM 972751 clinical isolate after 48 hrs by broth microdilution method; settings: IM 972751, 48 h
# In short: as §2, with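 “days. M27-A3 RPMI-1640 microdilution used 1–5 × 10^3 CFU/mL, 48 h at 30 °C, OD405 read, triplicate.” for “days.”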
# Candida albicans [17] = test: Antifungal activity against Candida albicans ATCC 10231 assessed as growth inhibition at 15.62 ug/ml after 48 hrs by broth microdilution method; settings: ATCC 10231, 48 h; in short: as §1
# Cryptococcus neoformans [18] = test: Antifungal activity against Cryptococcus neoformans IM 00319 clinical isolate after 48 hrs by broth microdilution method; settings: IM 00319, 48 h; in short: as §2
# Cryptococcus neoformans [19] = test: Antifungal activity against Cryptococcus neoformans IM 031706 clinical isolate after 48 hrs by broth microdilution method; settings: IM 031706, 48 h; in short: as §2
# Cryptococcus neoformans [20] = test: Antifungal activity against Cryptococcus neoformans ATCC 32264 assessed as growth inhibition at 31.25 ug/ml after 48 hrs by broth microdilution method; settings: ATCC 32264, 48 h; in short: as §1
# Candida albicans [21] = test: Antifungal activity against Candida albicans ATCC 10231 assessed as growth inhibition at 125 ug/ml after 48 hrs by broth microdilution method; settings: ATCC 10231, 48 h; in short: as §1
# Candida albicans [22] = test: Antifungal activity against Candida albicans ATCC 10231 assessed as growth inhibition at 7.81 ug/ml after 48 hrs by broth microdilution method; settings: ATCC 10231, 48 h; in short: as §1
# Candida albicans [23] = test: Antifungal activity against Candida albicans ATCC 10231 assessed as growth inhibition at 3.9 ug/ml after 48 hrs by broth microdilution method; settings: ATCC 10231, 48 h; in short: as §1
# Cryptococcus neoformans [24] = test: Antifungal activity against Cryptococcus neoformans ATCC 32264 after 48 hrs by broth microdilution method; settings: ATCC 32264, 48 h
# Cryptococcus neoformans [25] = test: Antifungal activity against Cryptococcus neoformans ATCC 32264 assessed as growth inhibition at 62.5 ug/ml after 48 hrs by broth microdilution method; settings: ATCC 32264, 48 h; in short: as §1
compound,measurement,setting,value
Nc1nc(N)c2c(n1)NC(c1sc(Cl)nc1Cl)CC(c1ccc(Cl)cc1)=N2 (configuration not stated),inhibition at 250 µg/mL,Candida albicans [1],100%
same,MFC,Cryptococcus neoformans [2],62.5 µg/mL
same,MIC50,Cryptococcus neoformans [2],15.6 µg/mL
same,MIC80,Cryptococcus neoformans [2],31.2 µg/mL
same,MIC,Cryptococcus neoformans [2]; read-out: MIC100,62.5 µg/mL
same,MFC,Cryptococcus neoformans [3],31.2 µg/mL
same,MIC50,Cryptococcus neoformans [3],7.8 µg/mL
same,MIC80,Cryptococcus neoformans [3],15.6 µg/mL
same,MIC,Cryptococcus neoformans [3]; read-out: MIC100,15.6 µg/mL
same,MFC,Cryptococcus neoformans [4],62.5 µg/mL
same,MIC50,Cryptococcus neoformans [4],7.8 µg/mL
same,MIC80,Cryptococcus neoformans [4],15.6 µg/mL
same,MIC,Cryptococcus neoformans [4]; read-out: MIC100,15.6 µg/mL
same,inhibition at 125 µg/mL,Cryptococcus neoformans [5],58.2%
same,inhibition at 3.9 µg/mL,Cryptococcus neoformans [6],0%
same,inhibition at 250 µg/mL,Cryptococcus neoformans [7],78.7%
same,MFC,Cryptococcus neoformans [8],62.5 µg/mL
same,MIC50,Cryptococcus neoformans [8],31.2 µg/mL
same,MIC80,Cryptococcus neoformans [8],31.2 µg/mL
same,MIC,Cryptococcus neoformans [8]; read-out: MIC100,31.2 µg/mL
same,MFC,Cryptococcus neoformans [9],31.2 µg/mL
same,MIC50,Cryptococcus neoformans [9],15.6 µg/mL
same,MIC80,Cryptococcus neoformans [9],15.6 µg/mL
same,MIC,Cryptococcus neoformans [9]; read-out: MIC100,31.2 µg/mL
same,inhibition at 7.81 µg/mL,Cryptococcus neoformans [10],3.56%
same,MFC,Cryptococcus neoformans [11],62.5 µg/mL
same,MIC50,Cryptococcus neoformans [11],7.8 µg/mL
same,MIC80,Cryptococcus neoformans [11],15.6 µg/mL
same,MIC,Cryptococcus neoformans [11]; read-out: MIC100,31.2 µg/mL
same,inhibition at 62.5 µg/mL,Candida albicans [12],100%
same,MFC,Cryptococcus neoformans [13],62.5 µg/mL
same,MIC50,Cryptococcus neoformans [13],15.6 µg/mL
same,MIC80,Cryptococcus neoformans [13],31.2 µg/mL
same,MIC,Cryptococcus neoformans [13]; read-out: MIC100,31.2 µg/mL
same,inhibition at 15.62 µg/mL,Cryptococcus neoformans [14],13.1%
same,inhibition at 31.25 µg/mL,Candida albicans [15],100%
same,MFC,Cryptococcus neoformans [16],62.5 µg/mL
same,MIC50,Cryptococcus neoformans [16],31.2 µg/mL
same,MIC80,Cryptococcus neoformans [16],31.2 µg/mL
same,MIC,Cryptococcus neoformans [16]; read-out: MIC100,62.5 µg/mL
same,inhibition at 15.62 µg/mL,Candida albicans [17],100%
same,MFC,Cryptococcus neoformans [18],31.2 µg/mL
same,MIC50,Cryptococcus neoformans [18],7.8 µg/mL
same,MIC80,Cryptococcus neoformans [18],15.6 µg/mL
same,MIC,Cryptococcus neoformans [18]; read-out: MIC100,15.6 µg/mL
same,MFC,Cryptococcus neoformans [19],62.5 µg/mL
same,MIC50,Cryptococcus neoformans [19],7.8 µg/mL
same,MIC80,Cryptococcus neoformans [19],31.2 µg/mL
same,MIC,Cryptococcus neoformans [19]; read-out: MIC100,62.5 µg/mL
same,inhibition at 31.25 µg/mL,Cryptococcus neoformans [20],30.5%
same,inhibition at 125 µg/mL,Candida albicans [21],100%
same,inhibition at 7.81 µg/mL,Candida albicans [22],48.3%
same,inhibition at 3.9 µg/mL,Candida albicans [23],22.2%
same,MFC,Cryptococcus neoformans [24],31.2 µg/mL
same,MIC50,Cryptococcus neoformans [24],7.8 µg/mL
same,MIC80,Cryptococcus neoformans [24],15.6 µg/mL
same,MIC,Cryptococcus neoformans [24]; read-out: MIC100,15.6 µg/mL
same,inhibition at 62.5 µg/mL,Cryptococcus neoformans [25],40.5%
Nc1nc(N)c2c(n1)NC(c1sc(Cl)nc1Cl)CC(c1ccc(F)cc1)=N2 (configuration not stated),inhibition at 250 µg/mL,Candida albicans [1],59.9%
same,inhibition at 125 µg/mL,Cryptococcus neoformans [5],24.6%
same,inhibition at 3.9 µg/mL,Cryptococcus neoformans [6],3.83%
same,inhibition at 250 µg/mL,Cryptococcus neoformans [7],25.5%
same,inhibition at 7.81 µg/mL,Cryptococcus neoformans [10],5.01%
same,inhibition at 62.5 µg/mL,Candida albicans [12],43.3%
same,inhibition at 15.62 µg/mL,Cryptococcus neoformans [14],7.17%
same,inhibition at 31.25 µg/mL,Candida albicans [15],21.3%
same,inhibition at 15.62 µg/mL,Candida albicans [17],17.9%
same,inhibition at 31.25 µg/mL,Cryptococcus neoformans [20],11%
same,inhibition at 125 µg/mL,Candida albicans [21],51.7%
same,inhibition at 7.81 µg/mL,Candida albicans [22],0%
same,inhibition at 3.9 µg/mL,Candida albicans [23],0%
same,inhibition at 62.5 µg/mL,Cryptococcus neoformans [25],12.8%
